IC50 data for 25 compounds are collected here from ChEMBL document CHEMBL2331353, “Synthesis and biological evaluation of some novel resveratrol amide derivatives as potential anti-tumor agents” (Eur J Med Chem, 2013).

Broadly, the IC50 is the midpoint of a concentration-inhibition curve.

The target of assay [1] is T1, Prostaglandin G/H synthase 2 (Mus musculus, UniProt Q05769).
T1 sequence (Q05769 whole entry): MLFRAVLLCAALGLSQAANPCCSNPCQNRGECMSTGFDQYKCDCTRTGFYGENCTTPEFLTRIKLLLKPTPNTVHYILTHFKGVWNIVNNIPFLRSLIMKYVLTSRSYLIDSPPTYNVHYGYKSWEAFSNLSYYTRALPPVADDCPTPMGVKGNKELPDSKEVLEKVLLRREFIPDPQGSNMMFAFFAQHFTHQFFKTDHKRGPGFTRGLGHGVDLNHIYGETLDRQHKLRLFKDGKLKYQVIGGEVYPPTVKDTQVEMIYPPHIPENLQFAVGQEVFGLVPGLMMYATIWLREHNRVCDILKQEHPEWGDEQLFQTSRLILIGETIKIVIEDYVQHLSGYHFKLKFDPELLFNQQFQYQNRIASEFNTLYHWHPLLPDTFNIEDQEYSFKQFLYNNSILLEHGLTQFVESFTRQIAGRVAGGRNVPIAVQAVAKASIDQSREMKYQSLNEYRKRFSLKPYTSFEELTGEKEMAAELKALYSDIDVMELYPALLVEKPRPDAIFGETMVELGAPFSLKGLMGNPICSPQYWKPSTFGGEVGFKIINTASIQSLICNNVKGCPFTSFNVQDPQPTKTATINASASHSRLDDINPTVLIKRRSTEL
The experiment in a line: Inhibition of COX-2 in mouse RAW264.7 cells assessed as decrease in LPS-induced PGE2 production. The assay is classed as cell-based.

Assay [2] deals with T2, Prostaglandin G/H synthase 2 (Homo sapiens, UniProt P35354).
T2 sequence (P35354 whole entry): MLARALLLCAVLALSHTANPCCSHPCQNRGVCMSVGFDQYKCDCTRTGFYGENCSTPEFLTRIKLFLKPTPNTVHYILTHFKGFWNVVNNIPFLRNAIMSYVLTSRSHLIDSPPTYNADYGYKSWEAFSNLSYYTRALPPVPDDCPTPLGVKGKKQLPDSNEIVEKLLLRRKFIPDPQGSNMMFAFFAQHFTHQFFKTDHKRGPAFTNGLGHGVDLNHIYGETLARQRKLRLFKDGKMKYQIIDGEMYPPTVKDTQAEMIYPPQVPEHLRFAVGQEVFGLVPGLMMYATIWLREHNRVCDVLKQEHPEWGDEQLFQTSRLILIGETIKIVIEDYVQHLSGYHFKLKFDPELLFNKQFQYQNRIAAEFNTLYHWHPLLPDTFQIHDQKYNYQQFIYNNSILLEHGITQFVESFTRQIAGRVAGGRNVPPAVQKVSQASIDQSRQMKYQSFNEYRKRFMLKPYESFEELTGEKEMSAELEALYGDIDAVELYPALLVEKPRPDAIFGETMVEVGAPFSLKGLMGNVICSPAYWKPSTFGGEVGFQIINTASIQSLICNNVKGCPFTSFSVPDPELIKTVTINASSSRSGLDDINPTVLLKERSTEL
As to the kind of experiment: Inhibition of COX-2 (unknown origin) by chemiluminescence assay.

For another assay, the system named is B16-F10. The experiment in a line: Antitumor activity against mouse B16F10 cells assessed as inhibition of cell proliferation after 48 hrs by MTT assay. The following applies: B16-F10, 48 h. Format: functional, cell-based. The method in brief:
(§1)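 Cells grown to log phase in RPMI 1640 with 10% FBS, seeded at 2×10^4 cells/mL and preincubated 24 h at 37 °C, 5% CO2. Compounds at preset concentrations added (6 wells), celecoxib as positive reference, 48 h exposure. MTT (2.5 mg/mL in PBS) for 4 h, then SDS/isobutanol/HCl extraction overnight at 37 °C. OD read at 570 nm. Triplicate wells per concentration, at least three independent runs.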

Assay [3] has as its target Prostaglandin G/H synthase 1 (Homo sapiens, UniProt P23219). The experiment in a line: Inhibition of COX-1 (unknown origin) by chemiluminescence assay.
The test system of another assay is A549. As to the kind of experiment: Antitumor activity against human A549 cells assessed as inhibition of cell proliferation after 48 hrs by MTT assay. The assay is classed as functional, cell-based. The following applies: A549, 48 h. The method in brief:
as §1
(In general: Tetrazolium assays rely on reduction of a dye to a coloured formazan, in cell work by metabolically active cells.)

A further assay relates to MCF7. As to the kind of experiment: Antitumor activity against human MCF7 cells assessed as inhibition of cell proliferation after 48 hrs by MTT assay. To be noted: MCF7, 48 h. Format: functional, cell-based. The method in brief:
as §1

Some results are limits rather than exact numbers.

Prostaglandin G/H synthase 1, sequence (P23219 whole entry): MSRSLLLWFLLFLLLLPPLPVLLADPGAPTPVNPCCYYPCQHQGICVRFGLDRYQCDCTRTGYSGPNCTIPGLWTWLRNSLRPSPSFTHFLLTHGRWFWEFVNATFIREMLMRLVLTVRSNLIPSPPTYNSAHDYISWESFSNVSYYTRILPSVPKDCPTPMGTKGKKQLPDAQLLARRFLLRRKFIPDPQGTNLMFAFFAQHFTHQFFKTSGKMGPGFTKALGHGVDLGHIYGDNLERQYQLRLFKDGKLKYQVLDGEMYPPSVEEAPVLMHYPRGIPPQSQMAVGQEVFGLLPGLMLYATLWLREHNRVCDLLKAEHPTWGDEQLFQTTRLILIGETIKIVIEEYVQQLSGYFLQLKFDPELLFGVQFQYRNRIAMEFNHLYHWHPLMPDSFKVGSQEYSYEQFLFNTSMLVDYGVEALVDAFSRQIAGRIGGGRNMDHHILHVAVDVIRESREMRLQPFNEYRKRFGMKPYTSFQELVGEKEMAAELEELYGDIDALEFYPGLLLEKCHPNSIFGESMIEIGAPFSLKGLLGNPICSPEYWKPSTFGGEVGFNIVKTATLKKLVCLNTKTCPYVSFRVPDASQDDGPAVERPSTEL

As for `COc1ccc(/C=C/c2cc(OC)cc(OC)c2/C=C/C(=O)NCCCl)cc1`, the IC50 was found to be 0.45 µM in assay [1]; 1.36 µM in assay [2]; 3.45 µM with B16-F10; 32.3 µM in assay [3]; 2 µM in the assay with A549; 2.3 µM in the assay on MCF7.

Regarding `COc1ccc(/C=C/c2cc(OC)cc(OC)c2/C=C/C(=O)N2CCOCC2)cc1`, the IC50 in assay [1] is 0.85 µM; in assay [2] it was 1.88 µM; in the assay on B16-F10, 3.08 µM; in assay [3], greater than 50 µM; in the assay with A549, 2.32 µM; in the assay with MCF7, 3.31 µM.

In the case of `CCCN(CCC)C(=O)/C=C/c1c(/C=C/c2ccc(OC)cc2)cc(OC)cc1OC`, the IC50 in assay [1] was 3.88 µM; in assay [2] it was 8.06 µM; in the assay on B16-F10, 5.98 µM; in assay [3] it was 45.9 µM; in the assay with A549, 5.58 µM; in the assay with MCF7, 2 µM.

Consider `COc1ccc(/C=C/c2cc(OC)cc(OC)c2/C=C/C(=O)N2CCCCC2)cc1`, for which the IC50 is 15.3 µM in assay [1]; 23.2 µM in assay [2]; 9.75 µM in the assay with B16-F10; greater than 50 µM in assay [3]; 10.6 µM in the assay with A549; 6.05 µM with MCF7.

On to `CCC1CCCCN1C(=O)/C=C/c1c(/C=C/c2ccc(OC)cc2)cc(OC)cc1OC` (stereo not given), for which the IC50 is 6.27 µM in assay [1]; 10.3 µM in assay [2]; 7.38 µM with B16-F10; greater than 50 µM in assay [3]; 5.6 µM with A549; 5.24 µM with MCF7.

For `CCNC(=O)/C=C/c1c(/C=C/c2ccc(OC)cc2)cc(OC)cc1OC`, the IC50 in assay [1] was 7.06 µM; in assay [2], 12.4 µM; with B16-F10, 6.99 µM; in assay [3] it was 35.4 µM; with A549, 7.86 µM; in the assay on MCF7 it was 7.06 µM.

On to `Cc1ccc(-c2cc(C(F)(F)F)nn2-c2ccc(S(N)(=O)=O)cc2)cc1` [CELECOXIB], for which, in the assay on A549, the half-maximal inhibitory concentration (IC50) amounted to 15.6 µM.

As to `COc1ccc(/C=C/c2cc(OC)cc(OC)c2/C=C/C(=O)N2CCN(C)CC2)cc1`, the IC50 in assay [1] came to 1.62 µM; in assay [2] it was 5.78 µM; in the assay with B16-F10, 5.67 µM; in assay [3] it was 39.1 µM; in the assay on A549, 4.51 µM; with MCF7, 2.29 µM.

As to `CCCCCCNC(=O)/C=C/c1c(/C=C/c2ccc(OC)cc2)cc(OC)cc1OC`, the IC50 in assay [1] is 5.01 µM; in assay [2] it was 8.99 µM; in the assay on B16-F10, 7.18 µM; in assay [3], 34.7 µM; in the assay with A549, 6.23 µM; in the assay on MCF7, 5.53 µM.

In the case of `CCCCCCN(CCCCCC)C(=O)/C=C/c1c(/C=C/c2ccc(OC)cc2)cc(OC)cc1OC`, the IC50 in assay [1] was 3.1 µM; in assay [2] it was 9.08 µM; with B16-F10 it was 8.02 µM; in assay [3], greater than 50 µM; in the assay with A549 it was 5.34 µM; in the assay on MCF7 it was 4.03 µM.

Take `CCN(CC)C(=O)/C=C/c1c(/C=C/c2ccc(OC)cc2)cc(OC)cc1OC`: the IC50 in assay [1] is 2.15 µM; in assay [2], 4.67 µM; in the assay on B16-F10, 3.98 µM; in assay [3] it was greater than 50 µM; in the assay on A549, 3.35 µM; with MCF7, 6.55 µM.

On to `C#CCNC(=O)/C=C/c1c(/C=C/c2ccc(OC)cc2)cc(OC)cc1OC`, for which the IC50 in assay [1] is 5.08 µM; in assay [2], 9.08 µM; with B16-F10, 8.28 µM; in assay [3] it was greater than 50 µM; in the assay with A549 it was 6.93 µM; with MCF7, 4.56 µM.

Take `COc1ccc(/C=C/c2cc(OC)cc(OC)c2/C=C/C(=O)N(CC(C)C)CC(C)C)cc1`: the 50% inhibitory concentration (IC50) in assay [1] was 2.56 µM; in assay [2], 6.84 µM; in the assay with B16-F10, 4.85 µM; in assay [3], greater than 50 µM; in the assay with A549, 3.35 µM; in the assay with MCF7, 2.39 µM.

Take `COc1ccc(/C=C/c2cc(OC)cc(OC)c2/C=C/C(=O)NC(C)(C)C)cc1`: the IC50 in assay [1] was 5.29 µM; in assay [2], 11.1 µM; in the assay on B16-F10, 7.98 µM; in assay [3] it was greater than 50 µM; with A549, 8.67 µM; in the assay with MCF7, 13.6 µM.

`COc1ccc(/C=C/c2cc(OC)cc(OC)c2/C=C/C(=O)N2CCCC(C)C2)cc1` (stereo not given): the half-maximal inhibitory concentration (IC50) is 3.16 µM in assay [1]; 7.09 µM in assay [2]; 8.25 µM in the assay on B16-F10; greater than 50 µM in assay [3]; 5.82 µM in the assay with A549; 11.9 µM with MCF7.

Regarding `CCCNC(=O)/C=C/c1c(/C=C/c2ccc(OC)cc2)cc(OC)cc1OC`, the IC50 is 2.08 µM in assay [1]; 6.75 µM in assay [2]; 9.08 µM with B16-F10; greater than 50 µM in assay [3]; 5.17 µM with A549; 5.61 µM with MCF7.

For the compound `CCCCN(CCCC)C(=O)/C=C/c1c(/C=C/c2ccc(OC)cc2)cc(OC)cc1OC`, the IC50 in assay [1] was 4.12 µM; in assay [2], 10.1 µM; with B16-F10 it was 9.03 µM; in assay [3] it was greater than 50 µM; in the assay with A549 it was 6.16 µM; with MCF7, 3.99 µM.

As to `COc1ccc(/C=C/c2cc(OC)cc(OC)c2/C=C/C(=O)NC(C)C)cc1`, the concentration for half-maximal inhibition (IC50) worked out at 0.72 µM in assay [1]; 2.01 µM in assay [2]; 4.02 µM in the assay on B16-F10; 40.4 µM in assay [3]; 2.36 µM in the assay on A549; 2.56 µM in the assay on MCF7.

Take `CCCCCN(CCCCC)C(=O)/C=C/c1c(/C=C/c2ccc(OC)cc2)cc(OC)cc1OC`: the IC50 is 7.19 µM in assay [1]; 16.4 µM in assay [2]; 9.27 µM in the assay with B16-F10; greater than 50 µM in assay [3]; 7.49 µM in the assay with A549; 6.13 µM in the assay on MCF7.

With `COc1ccc(/C=C/c2cc(OC)cc(OC)c2/C=C/C(=O)N(C)C)cc1`, the IC50 in assay [1] is 4.36 µM; in assay [2], 13 µM; in the assay with B16-F10, 5.78 µM; in assay [3] it was greater than 50 µM; in the assay with A549, 6 µM; in the assay with MCF7 it was 6.86 µM.

For `COc1ccc(/C=C/c2cc(OC)cc(OC)c2/C=C/C(=O)N2CCC(Cl)CC2)cc1`, the IC50 in assay [1] was 0.46 µM; in assay [2], 1.45 µM; in the assay with B16-F10 it was 4.69 µM; in assay [3], 40.6 µM; in the assay on A549, 2.08 µM; in the assay on MCF7 it was 4.95 µM.

For the compound `COc1ccc(/C=C/c2cc(OC)cc(OC)c2/C=C/C(=O)N2CCCC2)cc1`, the IC50 in assay [1] is 3.76 µM; in assay [2], 8.87 µM; in the assay with B16-F10, 9.28 µM; in assay [3] it was greater than 50 µM; in the assay with A549, 6.35 µM; in the assay on MCF7, 4.2 µM.

`COc1ccc(/C=C/c2cc(OC)cc(OC)c2/C=C/C(=O)N2CCCCC2C)cc1` (stereo not given): the IC50 in assay [1] was 2.44 µM; in assay [2], 6.69 µM; with B16-F10 it was 7.66 µM; in assay [3], greater than 50 µM; in the assay on A549, 5.77 µM; in the assay with MCF7 it was 4.35 µM.

With `COc1ccc(/C=C/c2cc(OC)cc(OC)c2/C=C/C(=O)N2CCC(c3ccccc3)CC2)cc1`, the IC50 in assay [1] is 3.55 µM; in assay [2] it was 8.57 µM; in the assay with B16-F10, 9.18 µM; in assay [3], greater than 50 µM; with A549 it was 6.69 µM; in the assay with MCF7, 4.23 µM.

As for `COc1ccc(/C=C/c2cc(OC)cc(OC)c2/C=C/C(=O)N2CC(C)CC(C)C2)cc1` (stereo not given), the IC50 in assay [1] was 0.58 µM; in assay [2], 1.98 µM; in the assay with B16-F10, 3.26 µM; in assay [3], 45.1 µM; in the assay with A549, 2.27 µM; with MCF7 it was 1.57 µM.
